Screens (PubChem BioAssay)
SENP8 block-1: inhibitors of human SENP8 protease; Q96LD8; recombinant SENP8, Nedd8 substrate fluorescence; inhibition, % at 20 µM; 0.64% of 360,000 active; in the data active = inhibition mostly above about 40%, no sharp cut-off; inactive = mostly below about 27%
Target sequence (Q96LD8 whole entry, looked up): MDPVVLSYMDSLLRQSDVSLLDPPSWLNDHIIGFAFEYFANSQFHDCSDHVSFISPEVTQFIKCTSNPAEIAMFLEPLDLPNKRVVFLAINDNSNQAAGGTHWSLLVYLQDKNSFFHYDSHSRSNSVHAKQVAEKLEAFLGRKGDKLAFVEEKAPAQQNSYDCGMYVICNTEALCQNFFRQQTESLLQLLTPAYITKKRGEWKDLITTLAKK
SENP8 block-2: blocks the human protease SENP8 | Q96LD8 | purified SENP8, Z-RLRGG-aminoluciferin cleavage, luminescence | inhibition, % at 10 µM | 1.2% of 330,000 active; in the data active = inhibition above about 50%
SENP6 inh: SENP6 protease inhibition; Q9GZR1; Recombinant SENP6 catalytic domain, aminoluciferin luminescence; inhibition, % at 10 µM; 1.8% of 330,000 active; AID 2599;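 active = inhibition above about 50% at the single tested dose, limit read from the data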;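 also: plate controls were DMSO wells with enzyme for no effect and DMSO wells lacking enzyme for full effect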
HSP90 inh: inhibitors of HSP90 luciferase refolding in rabbit reticulocyte lysate. luciferase refolding luminescence, 3 h. inhibition, % at 5.6 µM. 0.91% of 290,000 active. AID 1789;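 active = inhibition above the screen-wide mean plus 3 SD, computed separately per campaign, cut at about 16% in these data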;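 also: 0% = DMSO wells and 100% = 60 µM geldanamycin wells; inhibitors lower the luminescence because luciferase stays unfolded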
SENP1 inh: inhibitors of human SENP1 SUMO protease catalytic domain | 0.21% of 360,000 active | inhibition, % at 10 µM | Q9P0U3 | recombinant SENP1 catalytic domain, CyPet-SUMO1-YPet FRET cleavage;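 active = inhibition at least 30% at 10 µM, raw YFP signal under a set limit, fluorescence ratio 0.5 to 1.5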;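 also: 0% = enzyme with DMSO and 100% = no enzyme wells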
Target sequence (Q9P0U3 419-644 limits assumed): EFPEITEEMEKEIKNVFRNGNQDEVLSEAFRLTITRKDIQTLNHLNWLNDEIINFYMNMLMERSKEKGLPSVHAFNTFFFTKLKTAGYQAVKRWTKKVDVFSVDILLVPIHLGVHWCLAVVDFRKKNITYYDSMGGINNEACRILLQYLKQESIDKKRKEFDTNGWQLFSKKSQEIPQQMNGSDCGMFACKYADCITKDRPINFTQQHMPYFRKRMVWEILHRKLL
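Compound: 10 µM single point, 0.5% DMSO; Test system: hSENP1 catalytic domain, recombinant; Timing: 50 min reaction at room temperature; Technique: FRET, CFP and YFP emission; Control set: no-enzyme wells low, DMSO-plus-enzyme wells high control.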
SENP7 block: blocks the human protease SENP7. 1.5% of 330,000 active. inhibition, % at 5 µM. Q9BQF6. recombinant SENP7, Z-RLRGG-aminoluciferin luminescence, 40 min. AID 434973;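 active = inhibition above about 50% at the single test dose, limit read from the data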;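 also: plate controls were DMSO with enzyme for no effect and no enzyme buffer wells for full effect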
SENP8 inh conf: SENP8 (human) inhibition, single concentration confirmation; shares compounds with SENP8 block-1; purified SENP8, Nedd8-AMC/pro-Nedd8 cleavage fluorescence, 30 min; inhibition, % at 25 µM; 15% of 1,400 active; in the data active = inhibition mostly above about 39%, no sharp cut-off; inactive = mostly below about 34%
Active calls of the source: *; · = not tested or not shown. This is a sample that favours compounds with a hit; in the whole collection about 2.9% have one here.

SMILES	SENP8 block-1	SENP8 block-2	SENP6 inh	HSP90 inh	SENP1 inh	SENP7 block	SENP8 inh conf
COc1ccc(-n2ncc3c2CC(C)(C)CC3NC(=O)c2ccnn2C)cc1 (stereo not drawn)	-1	6	11	-1	3	-8	·
Cc1cccc(N2C(=O)/C(=C\c3ccc(C(=O)O)cc3)c3ccccc3C2=O)c1	43*	5	33	1	-15	23	-37
Cc1cc(C)n(-c2ccc(C(=O)N3CCN(S(=O)(=O)c4ccc(Br)cc4Cl)CC3)cc2)n1	42*	·	·	·	3	·	8
COc1cccc(C(=O)OCC(=O)N2CCc3ccccc3C2)c1OC	10	0	2	·	1	0	·
CN(C)c1ccc(NC(=O)c2ccc(Cn3cc([N+](=O)[O-])cn3)cc2)cc1	44*	7	-10	-3	6	2	39
c1ccc(CCc2nc(-c3ccccn3)no2)cc1	11	0	-7	-1	2	-3	·
Cc1ccc(CN2CC(N3CC=CC3)CS2(=O)=O)cc1 (stereo not drawn)	48*	·	·	·	3	·	26
CC1C/C(=N/Nc2ccc([N+](=O)[O-])cc2[N+](=O)[O-])CC(C)(C)C1 (stereo not drawn)	46*	0	6	0	3	-3	12
COc1cc(CNCCc2ccccc2)cc(Cl)c1OCc1ccccc1	22	-9	-18	7	2	-6	·
CCc1ccc(-c2cn3nc(C)c(C)nc3n2)cc1	-276	27	23	12	-26	-1	·
O=C1CC(N(O)c2ccccc2)C(=O)N1c1cc(Cl)cc(Cl)c1 (stereo not drawn)	44*	-11	-6	3	-1	-1	17
Cc1ccc(NC(=O)CCNS(=O)(=O)c2ccc(Br)s2)cc1	12	-1	-30	7	1	-10	·
COC(=O)c1nn(-c2ccc(OC)cc2)c(=O)cc1NN	57*	1	-10	1	3	7	9
CC(=O)Nc1ccc(S(=O)(=O)N[C@@H](C)C(=O)OCc2cc([N+](=O)[O-])cc3c2OCOC3)cc1	45*	4	12	1	3	3	-1
CC(=O)c1c(C)[nH]c(C(=O)COC(=O)CCCOc2ccccc2)c1C	-18	-1	2	4	3	-2	·
CC1(C)CC(=O)C=C(c2n[nH]nc2-c2ccc(F)c(F)c2)C1	-10	·	·	·	-3	·	·
COc1cc(N(C(C)=O)c2ccc(O)c(C(=O)O)c2)c2ncccc2c1	44*	·	·	·	3	·	61*
COC(=O)c1c(C(=O)OC)c2cccc3cc(-c4ccccc4)c4ccc1c4n32	74*	23	40	0	-2	20	27
O=C(O)c1cccc(N2C(=O)c3ccc4c5c(ccc(c35)C2=O)C(=O)N(c2cccc(C(=O)O)c2)C4=O)c1	50*	1	-1	2	2	7	50*
COCCNC(=O)C1(C)CCCN(C(=O)c2cnc3ccccc3n2)C1 (stereo not drawn)	13	·	·	·	1	·	·
COc1cccc(OC)c1C(=O)NC(=S)N1CCCCC1c1cccnc1 (stereo not drawn)	52*	0	11	-3	1	2	16
COc1nc(/C=C/N(C)C)c([N+](=O)[O-])c(OC)n1	43*	4	0	6	1	-2	19
CC1=NN(c2ccc(S(=O)(=O)O)cc2C)C(=O)C1	69*	-4	6	0	2	2	11
CCn1c2ccc(C)cc2c2nnc(NN)nc21	69*	0	4	3	0	8	21
Nc1nnnn1/N=C/c1ccccc1OCc1ccc(Cl)cc1Cl	-8	-4	11	-3	1	10	·
SMILES	SENP8 block-1	SENP8 block-2	SENP6 inh	HSP90 inh	SENP1 inh	SENP7 block	SENP8 inh conf
O=[N+]([O-])c1ccc(-[n+]2nc(-c3ccccc3)nn2-c2ccccc2)cc1	50*	13	-1	1	2	10	45*
N#CC1=C(N)Oc2c(oc(CO)cc2=O)C1c1cccs1 (stereo not drawn)	45*	0	22	4	0	4	30
O=C(NCc1ccccc1CN1CCCC1)c1cc2cc(Cl)ccc2o1	2	2	-10	·	1	1	·
Cc1ccc(C(=O)O/N=C\c2ccc(N3CCCCC3)c([N+](=O)[O-])c2)cc1	48*	3	-13	3	8	-6	13
CCc1ccc(N2C(=O)C(Cl)=C(N3CCOCC3)C2=O)cc1	41*	-7	-6	7	9	9	13
Nc1ncc2[nH]c(N)nc2n1	-70	·	·	·	0	·	·
CCC(C)[C@H](NC(=O)Nc1ccc(S(N)(=O)=O)cc1)C(=O)O (stereo partly drawn)	10	-10	-19	-3	0	-12	·
CC1=C(/C=N/Nc2ccc([N+](=O)[O-])cc2[N+](=O)[O-])C(C)(C)CCC1	46*	-3	-6	1	4	7	2
CNc1cccc(-c2ccc(N3CCN(C)CC3)nc2)n1	-462	·	·	·	-1	·	·
Cc1cc(NS(=O)(=O)c2ccc(NC(=O)CSc3nc4ncc(Br)cc4[nH]3)cc2)nc(C)n1	3	-14	12	2	0	-3	·
CCOC(=O)c1nc(NNC(=O)c2ccc([N+](=O)[O-])cc2)sc1C	41*	-2	20	-3	0	5	2
CC(=O)n1cc(CO)c2ccccc21	45*	0	-9	-7	0	-3	8
COCOc1ccc(C2CC(=O)c3c(OCOC)cc(OCOC)cc3O2)cc1 (stereo not drawn)	54*	-10	-14	·	-1	11	-2
CCn1c(CN2CCOCC2)nnc1SCC(=O)Nc1ccc(C(C)=O)cc1	-6	2	-6	2	2	-7	·
Cn1c2ccccc2c2nnc(NN)nc21	77*	4	17	4	4	-11	38*
CC(Oc1ccc(S(=O)(=O)N2CCCC2)cc1[N+](=O)[O-])C(=O)NC1(C#N)CCCCC1 (stereo not drawn)	10	-13	-18	·	0	-9	·
CC1CCN(c2cc(N3CCOCC3)c([N+](=O)[O-])cc2F)CC1	41*	0	-24	0	10	1	23
CCN(CC)S(=O)(=O)c1ccc(C(=O)N2CCN(C(=O)c3ccco3)CC2)cc1	4	9	15	·	2	7	·
Cc1cccc(NC(=O)N2CCCCCC2)c1	5	-2	-9	0	2	-1	·
O=C(Nc1ccccc1N1CCCC1)c1ccc([N+](=O)[O-])o1	40*	-3	22	-1	0	14	54*
COc1ccc(Cc2nnc(NC(=O)CS(=O)(=O)Cc3ccccc3)s2)cc1	0	-7	-12	-2	-2	12	·
COc1cc(OC)c([N+](=O)[O-])cc1/C=N/NC(=O)c1ccncc1	43*	3	-4	-1	1	1	97*
